From ChEMBL document CHEMBL5257040, “Discovery of VU2957 (Valiglurax): An mGlu4 Positive Allosteric Modulator Evaluated as a Preclinical Candidate for the Treatment of Parkinson's Disease” (ACS Med Chem Lett, 2019)
Converted amounts (≈) assume the structure as drawn.

How the values were obtained:
[1] = target: Kv1.5 (Homo sapiens, UniProt P22460); test: Inhibition of Kv1.5 (unknown origin) at 10 uM; assay type: toxicity
Procedure, shortened: (§1)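 Cardiac ion channel electrophysiology (functional EP) panel, with percent inhibition measured at 10 μM.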

[2] = Unbound brain-to-plasma concentration ratio in cynomolgus monkey at 0.2 mg/kg, iv and measured upto 1 hrs by LC-MS/MS analysis; assay type: ADME, organism-based, Macaca fascicularis; conditions: read-out: K(p,uu,brain)
[3] = Protein binding in rat plasma assessed as fraction unbound incubated for 4 hrs by equilibrium dialysis based LC/MS/MS analysis; assay type: ADME, cell-free
[4] = target: Cytochrome P450 1A2 (Homo sapiens, UniProt P05177); test: Induction of CYP1A2 in human hepatocytes; assay type: ADME, cell-based
Procedure, shortened: (§2)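 CYP1A2, 2B6 and 3A4 induction measured in human hepatocytes.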

[5] = Clearance in Cynomolgus monkey plasma at 0.2 mg/kg, iv and measured upto 24 hrs by LC-MS/MS analysis; assay type: ADME, organism-based, Macaca fascicularis
Procedure, shortened: (§3)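 Single intravenous doses: mouse 1 mg/kg, SD rat 0.2 mg/kg, beagle dog 0.5 mg/kg, cynomolgus monkey 0.2 mg/kg. Plasma clearance, Vss and elimination half-life came from the plasma profiles. Values are means of two to three animals.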

[6] = target: Metabotropic glutamate receptor 1 (Rattus norvegicus, UniProt P23385); test: Positive allosteric modulator activity at rat mGlu1 in human HEK cells assessed assessed as increase in calcium flux preincubated for 2.5 mins followed by gluatamate addition by Fluo-4 AM dye based calcium mobilization assay; assay type: cell-based
[7] = AUC (0 to infinity) in CD-1 mouse plasma at 3 mg/kg, po and measured upto 24 hrs by LC-MS/MS analysis; assay type: ADME, organism-based; parameters: dose 3 mg/kg, time < 24 hrs, route po
Procedure, shortened: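 Single oral 3 mg/kg dose in mouse, SD rat, beagle dog and cynomolgus monkey. Total plasma exposure after the oral dose gave Cmax, Tmax, AUC0-inf and F. Values are means of two to three animals.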

[8] = target: Kir2.1 (Homo sapiens, UniProt Q7Z4S6); test: Inhibition of Kir2.1 (unknown origin) at 10 uM; assay type: toxicity; procedure, shortened: as §1
[9] = Metabolic stability in cynomolgus monkey liver microsomes assessed as intrinsic clearance at 1 uM preincubated for 5 mins followed by NADPH addition and measured for 45 mins by LC/MS/MS analysis; assay type: ADME, Macaca fascicularis, Microsome; conditions: time 50 min, read-out: CLH
[10] = target: Amine oxidase [flavin-containing] B (Homo sapiens, UniProt P27338); test: Binding affinity to MAO-B (unknown origin)
[11] = target: Nuclear receptor subfamily 1 group I member 2 (Rattus norvegicus, UniProt Q9R1A7); test: Activation of rat PXR
[12] = AUC in Sprague-Dawley rat at 3 mg/kg, po administered as spray-dried dispersion formulation and measured after 24 hrs by LC-MS/MS analysis; assay type: ADME, organism-based; parameters: dose 3 mg/kg, time 24 hrs, route po; conditions: in vivo
Procedure, shortened: (§4)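 Rats were dosed orally at 3, 10 and 30 mg/kg with a spray-dried dispersion of the free base and HPMCP-HP55 polymer (25%/75%), in 30% Dexolve. Total plasma Cmax and AUC were measured, N = 3.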

[13] = Elimination half life in Sprague-Dawley rat at 0.2 mg/kg, iv and measured upto 24 hrs by LC-MS/MS analysis; assay type: ADME, organism-based; conditions: in vivo, read-out: beta t1/2 (converted); procedure, shortened: as §3
[14] = target: Nav1.5 (Homo sapiens, UniProt Q14524); test: Inhibition of Nav1.5 (unknown origin) at 10 uM; assay type: toxicity
Procedure, shortened: (§5)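 Eurofins Cardiac Profiler functional electrophysiology panel of potassium, calcium and sodium cardiac ion channels, including hERG. Compound tested at 10 μM, reported as percent inhibition.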

[15] = Unbound drug concentration in Sprague-Dawley rat brain at 0.2 mg/kg, iv and measured upto 24 hrs by LC-MS/MS analysis; assay type: ADME, organism-based
[16] = Elimination half life in Cynomolgus monkey at 0.2 mg/kg, iv and measured upto 24 hrs by LC-MS/MS analysis; assay type: ADME, organism-based, Macaca fascicularis; conditions: in vivo, read-out: beta t1/2 (converted); procedure, shortened: as §3
[17] = AUC in Sprague-Dawley rat at 30 mg/kg, po administered as spray-dried dispersion formulation and measured after 24 hrs by LC-MS/MS analysis; assay type: ADME, organism-based; parameters: dose 30 mg/kg, time 24 hrs, route po; conditions: in vivo; procedure, shortened: as §4
[18] = target: Metabotropic glutamate receptor 8 (Rattus norvegicus, UniProt P70579); test: Positive allosteric modulator activity at rat mGlu8 in human HEK cells co-expressing […] assessed as increase in by thallium flux preincubated for 2.5 mins followed by gluatamate addition by thallium flux assay; assay type: cell-based
[19] = target: Aryl hydrocarbon receptor (Homo sapiens, UniProt P35869); test: Activation of human AhR
[20] = target: Metabotropic glutamate receptor 2 (Rattus norvegicus, UniProt P31421); test: Positive allosteric modulator activity at rat mGlu2 in human HEK cells co-expressing […] assessed as increase in by thallium flux preincubated for 2.5 mins followed by gluatamate addition by thallium flux assay; assay type: cell-based
[21] = target: Metabotropic glutamate receptor 4 (Homo sapiens) (UniProt Q14833); test: Positive allosteric modulator activity at human mGlu4 in Chinese hamster CHO cells co-expressing Gqi5 assessed as maximum increase in calcium flux preincubated for 2.5 mins followed by gluatamate addition and measured for 2 mins by Fluo-4 AM dye based calcium mobilization assay; assay type: cell-based; conditions: filed as positive allosteric modulator, time 4.5 min
[22] = target: HCN4 (Homo sapiens, UniProt Q9Y3Q4); test: Inhibition of HCN4 (unknown origin) at 10 uM; assay type: toxicity; procedure, shortened: as §1
[23] = target: KCNQ1/MINK (Homo sapiens, UniProt P51787+Q8N4C8); test: Inhibition of KCNQ1/MINK (unknown origin) at 10 uM; assay type: toxicity; procedure, shortened: as §1
[24] = Tmax in Cynomolgus monkey at 3 mg/kg, po and measured upto 24 hrs by LC-MS/MS analysis; assay type: ADME, organism-based, Macaca fascicularis; conditions: in vivo
Procedure, shortened: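 Single-dose iv and oral PK in separate arms: mouse 1 mg/kg iv / 3 mg/kg po, SD rat 0.2/3, beagle 0.5/3, cynomolgus 0.2/3 mg/kg. Plasma parameters (Vss, Tmax, F) are means of two to three animals per species.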

[25] = Drug uptake in cerebrospinal fluid of haloperidol-induced catalepsy Sprague-Dawley rat model at 0.3 to 30 mg/kg,po; assay type: ADME, organism-based; conditions: in vivo, dose 0.3-30 mg/kg, read-out: Ct
Procedure, shortened: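 Rats were given haloperidol 1.5 mg/kg i.p. to induce catalepsy and dosed orally at 0.3–30 mg/kg, N = 8–10 per group. Total plasma and CSF concentrations were measured alongside the catalepsy read-out. Satellite rats were used for PK in the time-course study.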

[26] = target: Cytochrome P450 3A4 (Homo sapiens, UniProt P08684); test: Induction of CYP3A4 in human hepatocytes; assay type: ADME, cell-based; procedure, shortened: as §2
[27] = Lipophilicity, logP of the compound; assay type: physicochemical; conditions: octanol/water
[28] = target: P-gp (ABCB1) (Homo sapiens, UniProt P08183); test: Substrate activity at human P-gp assessed as apparent permeability; assay type: ADME; conditions: not told
[29] = target: hERG (KCNH2) (Homo sapiens, UniProt Q12809); test: Inhibition of human ERG at 10 uM; assay type: toxicity; procedure, shortened: as §5
[30] = Genotoxicity in Salmonella typhimurium TA98 by Ames test; assay type: toxicity; conditions: salmonella enterica subsp. enterica serovar typhimurium
Procedure, shortened: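 Ames bacterial reverse mutation test in strains TA98 and […], run with and without S9 metabolic activation.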

[31] = Brain to plasma permeability coefficient, Kp in cynomolgus monkey at 0.2 mg/kg, iv and measured upto 1 hrs by LC-MS/MS analysis; assay type: ADME, organism-based, Macaca fascicularis
Procedure, shortened: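 Total brain to total plasma partition coefficient (Kp) measured in mouse, SD rat and cynomolgus monkey. The unbound ratio (Kp,uu) was corrected with brain homogenate binding. Values are means of two to three animals.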

[32] = Solubility of compound in FaSSGF; assay type: ADME

Sequence of Metabotropic glutamate receptor 1 (P23385 whole entry): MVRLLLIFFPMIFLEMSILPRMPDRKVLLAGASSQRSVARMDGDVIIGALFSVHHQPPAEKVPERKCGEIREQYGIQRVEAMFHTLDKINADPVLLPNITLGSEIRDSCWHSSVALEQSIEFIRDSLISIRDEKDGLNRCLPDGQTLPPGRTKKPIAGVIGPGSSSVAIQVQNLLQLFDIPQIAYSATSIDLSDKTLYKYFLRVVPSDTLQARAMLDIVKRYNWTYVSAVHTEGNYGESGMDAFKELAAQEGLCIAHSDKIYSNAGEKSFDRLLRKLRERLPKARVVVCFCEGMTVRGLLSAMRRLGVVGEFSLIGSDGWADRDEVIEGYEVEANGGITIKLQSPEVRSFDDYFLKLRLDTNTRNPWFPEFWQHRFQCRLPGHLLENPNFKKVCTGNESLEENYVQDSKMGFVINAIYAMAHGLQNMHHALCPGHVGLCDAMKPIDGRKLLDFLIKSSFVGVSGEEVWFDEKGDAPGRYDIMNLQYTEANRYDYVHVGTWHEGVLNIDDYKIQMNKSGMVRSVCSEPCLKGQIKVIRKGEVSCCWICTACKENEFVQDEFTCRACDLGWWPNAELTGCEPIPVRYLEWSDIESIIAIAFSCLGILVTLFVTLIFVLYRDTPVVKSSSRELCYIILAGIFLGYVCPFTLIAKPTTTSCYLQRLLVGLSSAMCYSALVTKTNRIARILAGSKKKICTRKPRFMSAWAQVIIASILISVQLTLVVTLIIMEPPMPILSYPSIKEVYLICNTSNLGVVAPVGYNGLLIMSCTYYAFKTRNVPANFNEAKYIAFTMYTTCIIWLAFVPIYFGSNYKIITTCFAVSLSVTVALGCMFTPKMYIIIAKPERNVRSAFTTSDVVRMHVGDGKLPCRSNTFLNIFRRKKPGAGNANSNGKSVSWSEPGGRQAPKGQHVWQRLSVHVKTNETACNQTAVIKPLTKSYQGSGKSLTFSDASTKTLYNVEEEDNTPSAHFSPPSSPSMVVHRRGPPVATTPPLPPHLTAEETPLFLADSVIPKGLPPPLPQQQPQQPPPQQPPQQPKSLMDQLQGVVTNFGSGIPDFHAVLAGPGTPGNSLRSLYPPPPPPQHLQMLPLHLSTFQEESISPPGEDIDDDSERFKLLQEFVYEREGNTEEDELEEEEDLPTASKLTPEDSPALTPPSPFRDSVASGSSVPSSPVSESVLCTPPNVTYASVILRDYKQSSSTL
Sequence of hERG (KCNH2) (Q12809 whole entry): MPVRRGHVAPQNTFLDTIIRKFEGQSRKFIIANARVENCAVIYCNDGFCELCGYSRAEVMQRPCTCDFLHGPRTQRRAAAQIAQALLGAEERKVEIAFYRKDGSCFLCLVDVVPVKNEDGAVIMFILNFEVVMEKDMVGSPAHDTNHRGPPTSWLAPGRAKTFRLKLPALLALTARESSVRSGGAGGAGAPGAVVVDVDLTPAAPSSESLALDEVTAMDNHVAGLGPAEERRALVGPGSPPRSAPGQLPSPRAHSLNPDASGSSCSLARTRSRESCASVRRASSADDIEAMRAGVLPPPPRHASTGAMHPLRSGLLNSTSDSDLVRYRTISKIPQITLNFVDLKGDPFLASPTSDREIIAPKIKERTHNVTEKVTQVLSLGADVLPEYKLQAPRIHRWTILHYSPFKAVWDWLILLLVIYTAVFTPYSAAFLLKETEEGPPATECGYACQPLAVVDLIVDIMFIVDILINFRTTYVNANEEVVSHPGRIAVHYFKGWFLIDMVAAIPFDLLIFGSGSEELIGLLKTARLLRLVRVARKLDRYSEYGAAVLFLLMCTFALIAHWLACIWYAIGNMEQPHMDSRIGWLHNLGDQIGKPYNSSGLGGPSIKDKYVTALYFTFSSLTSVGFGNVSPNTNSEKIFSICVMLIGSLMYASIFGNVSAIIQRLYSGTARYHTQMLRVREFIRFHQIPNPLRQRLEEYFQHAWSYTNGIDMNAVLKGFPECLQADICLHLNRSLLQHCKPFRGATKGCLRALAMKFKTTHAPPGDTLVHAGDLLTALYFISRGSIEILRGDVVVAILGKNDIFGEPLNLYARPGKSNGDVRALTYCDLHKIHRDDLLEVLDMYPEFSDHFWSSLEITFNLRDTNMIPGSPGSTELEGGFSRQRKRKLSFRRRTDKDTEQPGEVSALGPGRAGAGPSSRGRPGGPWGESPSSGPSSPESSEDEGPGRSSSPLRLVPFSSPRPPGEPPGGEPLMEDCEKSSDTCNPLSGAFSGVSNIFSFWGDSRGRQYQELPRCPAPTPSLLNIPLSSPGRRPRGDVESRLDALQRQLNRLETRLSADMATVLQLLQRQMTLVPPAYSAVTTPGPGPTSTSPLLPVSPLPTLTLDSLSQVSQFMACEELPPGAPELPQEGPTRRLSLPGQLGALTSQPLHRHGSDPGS
Sequence of Nav1.5 (Q14524 whole entry): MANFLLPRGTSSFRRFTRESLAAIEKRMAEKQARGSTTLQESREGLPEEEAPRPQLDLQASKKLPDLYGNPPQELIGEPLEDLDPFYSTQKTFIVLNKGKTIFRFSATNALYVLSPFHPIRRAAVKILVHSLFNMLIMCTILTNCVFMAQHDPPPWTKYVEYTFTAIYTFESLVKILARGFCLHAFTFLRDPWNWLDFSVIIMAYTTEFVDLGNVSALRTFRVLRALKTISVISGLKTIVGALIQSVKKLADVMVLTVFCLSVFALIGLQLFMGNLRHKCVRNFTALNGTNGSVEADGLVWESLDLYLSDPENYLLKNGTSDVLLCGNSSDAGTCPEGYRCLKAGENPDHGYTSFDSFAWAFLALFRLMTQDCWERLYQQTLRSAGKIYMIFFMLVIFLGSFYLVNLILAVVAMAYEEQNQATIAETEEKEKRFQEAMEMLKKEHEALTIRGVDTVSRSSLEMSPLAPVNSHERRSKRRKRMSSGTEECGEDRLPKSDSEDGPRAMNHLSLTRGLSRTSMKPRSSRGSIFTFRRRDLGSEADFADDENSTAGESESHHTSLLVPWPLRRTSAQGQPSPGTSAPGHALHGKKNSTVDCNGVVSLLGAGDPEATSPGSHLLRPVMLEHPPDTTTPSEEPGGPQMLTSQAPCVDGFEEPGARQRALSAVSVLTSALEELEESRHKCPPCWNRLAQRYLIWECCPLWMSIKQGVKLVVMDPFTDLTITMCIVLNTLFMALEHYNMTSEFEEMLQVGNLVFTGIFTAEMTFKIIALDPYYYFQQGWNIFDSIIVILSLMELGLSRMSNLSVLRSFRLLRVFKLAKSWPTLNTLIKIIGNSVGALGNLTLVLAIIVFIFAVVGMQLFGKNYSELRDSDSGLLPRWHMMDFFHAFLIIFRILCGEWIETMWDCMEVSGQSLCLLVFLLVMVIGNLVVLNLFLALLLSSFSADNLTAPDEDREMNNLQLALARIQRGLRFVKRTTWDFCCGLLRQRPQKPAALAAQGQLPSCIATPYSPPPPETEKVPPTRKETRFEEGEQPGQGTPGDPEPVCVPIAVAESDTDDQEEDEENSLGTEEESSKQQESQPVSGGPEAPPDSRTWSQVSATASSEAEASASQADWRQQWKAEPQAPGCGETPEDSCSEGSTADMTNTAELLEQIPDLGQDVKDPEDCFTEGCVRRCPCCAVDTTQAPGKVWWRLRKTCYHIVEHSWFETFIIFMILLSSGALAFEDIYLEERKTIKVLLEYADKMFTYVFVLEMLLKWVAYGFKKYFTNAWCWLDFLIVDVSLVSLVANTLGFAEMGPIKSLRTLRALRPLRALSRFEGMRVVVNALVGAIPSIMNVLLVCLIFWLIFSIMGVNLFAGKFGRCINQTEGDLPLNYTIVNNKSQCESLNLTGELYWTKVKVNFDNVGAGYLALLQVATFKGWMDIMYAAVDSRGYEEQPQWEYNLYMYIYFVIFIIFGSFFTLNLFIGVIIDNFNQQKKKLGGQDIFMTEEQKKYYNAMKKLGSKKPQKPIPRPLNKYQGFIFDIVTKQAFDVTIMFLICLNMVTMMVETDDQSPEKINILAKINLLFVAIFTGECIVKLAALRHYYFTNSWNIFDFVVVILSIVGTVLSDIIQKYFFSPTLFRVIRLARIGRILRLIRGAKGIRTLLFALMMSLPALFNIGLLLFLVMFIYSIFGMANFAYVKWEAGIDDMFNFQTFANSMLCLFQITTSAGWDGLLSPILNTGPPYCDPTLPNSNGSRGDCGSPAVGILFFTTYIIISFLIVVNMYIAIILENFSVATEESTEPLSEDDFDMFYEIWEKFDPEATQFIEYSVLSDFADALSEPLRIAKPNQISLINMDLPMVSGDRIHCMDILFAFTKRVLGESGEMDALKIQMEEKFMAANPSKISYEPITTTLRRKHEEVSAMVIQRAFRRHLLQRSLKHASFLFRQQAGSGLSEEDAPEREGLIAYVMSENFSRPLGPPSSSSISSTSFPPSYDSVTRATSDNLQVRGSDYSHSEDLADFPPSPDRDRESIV
Sequence of Amine oxidase [flavin-containing] B (P27338 whole entry): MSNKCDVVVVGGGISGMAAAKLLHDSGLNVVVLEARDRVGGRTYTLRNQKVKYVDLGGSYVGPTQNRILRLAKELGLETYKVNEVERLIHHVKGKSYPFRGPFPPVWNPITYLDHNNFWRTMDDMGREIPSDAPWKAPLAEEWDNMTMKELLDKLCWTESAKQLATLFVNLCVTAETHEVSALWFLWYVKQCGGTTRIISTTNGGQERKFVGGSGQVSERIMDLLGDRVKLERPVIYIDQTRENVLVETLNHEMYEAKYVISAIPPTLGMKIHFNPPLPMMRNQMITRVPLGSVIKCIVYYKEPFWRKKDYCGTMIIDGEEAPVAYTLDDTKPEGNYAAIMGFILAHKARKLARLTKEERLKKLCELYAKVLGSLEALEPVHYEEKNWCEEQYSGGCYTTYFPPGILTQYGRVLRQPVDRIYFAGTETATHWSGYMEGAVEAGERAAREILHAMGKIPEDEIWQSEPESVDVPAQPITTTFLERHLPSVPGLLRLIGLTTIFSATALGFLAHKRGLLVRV

FC(F)(F)c1nccc2cc(Nc3n[nH]c4ncccc34)ccc12
inhibition at 10 µM [1]: < 50%
Kp uu at 1 h [2]: 0.07
fraction unbound at 4 h [3]: 0.01
Activity [4]: Not Active
clearance [5]: 17.1 mL/min/kg
EC50 [6]: > 10 µM
AUC(0-inf) [7]: 1.55 µM·h
inhibition at 10 µM [8]: < 50%
CLint scaled at 1 µM [9]: 8.8 mL/min/kg
EC50 [10]: > 30 µM
Activity [11]: Not Active
AUC at 24 h [12]: 5.92 µM·h
half-life [13]: 1.05 h
inhibition at 10 µM [14]: < 50%
fraction unbound at 24 h [15]: > 0.001
half-life [16]: 3.98 h
AUC at 24 h [17]: 83.9 µM·h
EC50 [18]: > 10 µM
Activity [19]: Not Active
EC50 [20]: > 10 µM
Emax [21]: 92.6%
inhibition at 10 µM [22]: < 50%
inhibition at 10 µM [23]: < 50%
Tmax [24]: 6 h
concentration [25]: 148 nM
Activity [26]: Not Active
logP [27]: 3.78
Papp [28]: 8 ×10⁻⁶ cm/s
inhibition at 10 µM [29]: < 50%
Activity [30]: Non-Toxic
Kp at 1 h [31]: 1.24
solubility [32]: 9 µg/mL (≈ 27.3 µM)
